# Bioassay records deposited in PubChem BioAssay by several laboratories.
# MIN6 prolif = induces beta-cell replication in MIN6 cells; MIN6 cells proliferation, ATPlite luminescence, 48 h; cells starved in 0.2% serum; 100% = growth in 10% serum; proliferation, % at 10 µM; 330,000 tested, 0.29% active; AID 2380;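 active = compounds whose signal lies at least 3.5 SD above the mean of all wells on their plate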;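 note: 0% = DMSO-treated cells in low-serum medium and 100% = 10% serum control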
# NTR1 ag = NTR1 (human) agonism; P30989; NTR1-U2OS beta-arrestin-GFP spot imaging, agonist mode; activation, % at 20 µM; 330,000 tested, 0.17% active; AID 493036;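 active = activation at or above 40% of the spot to cytoplasm intensity ratio, with at least 20 cells analyzed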;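 note: 0% = DMSO without peptide and 100% = 100 nM NTR1 peptide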
# Target sequence (P30989 whole entry, looked up): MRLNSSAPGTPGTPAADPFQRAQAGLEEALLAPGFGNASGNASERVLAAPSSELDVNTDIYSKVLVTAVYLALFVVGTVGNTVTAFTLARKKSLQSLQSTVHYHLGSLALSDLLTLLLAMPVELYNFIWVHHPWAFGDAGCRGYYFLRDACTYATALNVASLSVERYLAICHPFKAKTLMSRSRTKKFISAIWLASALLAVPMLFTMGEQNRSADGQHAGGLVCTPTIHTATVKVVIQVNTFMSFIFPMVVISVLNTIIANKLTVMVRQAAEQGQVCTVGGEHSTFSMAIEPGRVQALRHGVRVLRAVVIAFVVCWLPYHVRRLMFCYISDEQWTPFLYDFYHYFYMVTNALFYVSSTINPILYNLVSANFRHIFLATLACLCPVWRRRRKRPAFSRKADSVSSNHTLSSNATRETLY
# T cell modulator = modulates CD8 T cell binding to vesicles. 2C CD8+ T cell-vesicle binding, flow cytometry; active compounds read low. response (vesicle binding), % at 7 µM. 330,000 tested, 0.068% active;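 active = response, share of CD8 T cells binding vesicles, and their 90th percentile fluorescence all below set limits, cut at about 80% in these data, passing the limit was not always enough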;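 note: values below 100% mean blocked vesicle binding to the CD8+ T cells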
#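 Assay system: 2C TCR transgenic mouse naive CD8+ T cells, MACS-purified | Read-out: CD8+ gate FL2 mean fluorescence as % of same-row positive control | Signal: High-throughput flow cytometry with anti-B7-1 and anti-CD8 staining | Timing: Binding step 1.5 h, 37 °C, antibody labelling 20 min, ice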
# V-ATPase pH = yeast V-ATPase proton transport regulation by pHLuorin; 350,000 tested, 0.37% active; response, % at 10 µM; AID 504577; S. cerevisiae, pHLuorin cytosolic pH fluorescence; in the data active = response mostly above about 7.3%, no sharp cut-off; inactive = mostly below about 5.4%; note: actives read high
# Xi reactivation = X-chromosome reactivation activator; 360,000 tested, 0.055% active; activation, % at 7.58 µM; XiGFP mouse fibroblasts, % GFP-positive cells imaging, 3 d; cells co-treated with 5-aza-dC sensitizer; scaled so ellipticine positive control = 100%;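 active = mean normalized replicate activation at least 10% and every replicate at or above 10%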;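 note: 0% = median of on-plate neutral control wells and 100% = ellipticine 6 µM median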
#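 assay system = SV40-immortalized XiGFP fibroblast cells, line 68-5-11 | buffer or medium = DMEM plus 5-aza-dC sensitizer | doses = single-point pinned compound dosing | times = 3-day compound exposure, then 15 min fixation at room temperature | benchmarks = positive control ellipticine, 6 µM final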
# Arr AP2 block = human beta-arrestin and AP2 interaction inhibition | FITC-arrestin peptide / GST-AP2 beads, flow cytometry; AP2 beta2 appendage carries R879A mutation | inhibition, % at 10 µM | 340,000 tested, 0.31% active | AID 504490;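 active = inhibition above a set limit, near 3 SD of compounds lacking own fluorescence, cut at about 54% in these data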;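 note: plate controls were DMSO wells for no effect and 5 µM unlabelled arrestin peptide for full effect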
#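 Material – AP2 appendage R879A on GSH beads · Buffer or medium – PBS with 0.05% Tween 20 and 0.1% BSA · Probe or stimulus – fluorescein-tagged arrestin peptide at 50 nM final · Incubation – compound with beads 12 min RT, then probe 1 h RT · Detection – high-throughput flow cytometry of beads, ex 488, em 535 nm · Evaluation – percent response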
# NTR1 ag conf = NTR1 (human) agonism, confirmed | 480 tested, 38% active | NTR1-U2OS beta-arrestin-GFP translocation imaging | AID 504550 | activation, % at 20 µM | shares compounds with NTR1 ag;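 active = mean activation at 20 µM of at least 40%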;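 note: 0% = DMSO without peptide and 100% = 100 nM NTR1 peptide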
# * = called active by the depositor; . = not tested or not shown. Shown are actives, neighbours in structure and some others; about 0.89% of the full set was active somewhere.
SMILES,MIN6 prolif,NTR1 ag,T cell modulator,V-ATPase pH,Xi reactivation,Arr AP2 block,NTR1 ag conf
COc1ccc([C@H]2Oc3cc(O)cc(O)c3C(=O)C2[C@@H]2C(=O)c3c(O)cc(O)cc3O[C@@H]2c2ccc(OC)cc2)cc1 (some centres undefined),-7,50*,249,.,0,.,9
C[C@@H]1CCCCO[C@@H](CN(C)CC2CCCCC2)[C@@H](C)CN([C@@H](C)CO)C(=O)c2cc(NS(=O)(=O)c3cn(C)cn3)ccc2O1,.,.,.,.,-1,.,.
O=[N+]([O-])c1ccc(Nc2c3ccccc3nc3ccccc23)cc1,-5,44*,.,-2,0,17,10
C[C@@H]1CN([C@H](C)CO)C(=O)c2cc(C#CC3CC3)cnc2O[C@H]1CN(C)C(=O)Cc1ccccn1,.,.,.,.,-1,.,.
CCCCCCOc1ccc(/C(C)=N/NC2=NCCN2)cc1[N+](=O)[O-],-6,41*,149,7,0,-1,46*
C[C@H]1C=CC(=O)O[C@H]1c1ccccc1,1,41*,995,2,0,5,37
O=C(Cc1cccnc1)N[C@H]1CC[C@@H](CCn2cc(Cc3ccccc3)nn2)O[C@H]1CO,.,.,.,.,0,.,.
CCC(=O)N1CC2(CCN(S(C)(=O)=O)CC2)c2c(n(C)c3cc(OC)ccc23)[C@H]1CO,.,.,.,.,0,.,.
COc1ccccc1NS(=O)(=O)c1ccc(C(=O)NCC2(N(C)C)CCCCC2)cc1,2,1,259,8,-1,-5,.
CC(C)(C)OC(=O)COc1cc(OCC(=O)OC(C)(C)C)c2c(=O)cc(-c3ccccc3)oc2c1,-5,53*,421,-1,.,28,16
Cc1cc(C)n(-c2nc(Nc3ccccc3C)nc(-n3nc(C)cc3C)n2)n1,-6,48*,421,.,.,.,71*
C[C@@H]1CN([C@H](C)CO)C(=O)Cc2cc(NC(=O)Cc3ccccc3)ccc2O[C@@H]1CN(C)S(=O)(=O)c1cn(C)cn1,.,.,.,.,0,.,.
CC[C@@H]1CC=CC[C@@H](C)Oc2ccccc2C(=O)N(C)[C@@H](C(C)C)C(=O)N1 (mixture of isomers),.,.,.,.,0,.,.
C[C@H](NC(=O)C[C@H]1CC[C@H](NC(=O)C2CCC2)[C@H](CO)O1)c1ccccc1,.,.,.,.,0,.,.
CCOC(=O)c1cc2c(ccn2C)n1Cc1ccc(C#N)cc1,1,0,324,-1,0,29,.
Cc1cc(S(=O)(=O)Nc2ccc(C(=O)N3CC(C)OC(C)C3)cc2)ccc1F (centres undefined),-1,0,335,-1,0,-7,.
CCS(=O)(=O)Nc1ccc2c(c1)C(=O)N(C)C[C@H](OC)[C@H](C)CN(C)[C@H](C)CO2,.,.,.,.,0,.,.
CC(C)NC(=O)Nc1ccc2c(c1)C(=O)N(C)[C@@H]1CC[C@H](CC(=O)NCC(F)(F)F)O[C@H]1CO2,.,.,.,.,0,.,.
CC12CCC3C(CCC4CC(O)CCC43C)C1CC(O)C2 (centres undefined),.,.,.,3,0,35,.
COc1cc(/C=N/NC(=O)/C(=C\c2ccc([N+](=O)[O-])cc2)NC(=O)c2ccccc2)cc(OC)c1O,-2,3,498,-3,.,19,.
O=C(CC1Nc2ccccc2NC1=O)Nc1cc(Cl)cc(Cl)c1 (centres undefined),-7,73*,278,0,.,1,54*
CC(=O)n1cc(C(C[N+](=O)[O-])SCCN)c2ccccc21 (centres undefined),-6,47*,506,7,.,32,76*
FC(F)(F)c1ccc(N2CCOCC2)c(Nc2nc3ccccc3n3cnnc23)c1,-6,45*,509,-1,.,-6,37
CCc1ccc(-c2cn(-c3nc(C)cc(C)n3)c(=N)o2)cc1,-6,46*,73,2,.,-2,32
CCOC(=O)c1c(C)[nH]c(C(=O)OCC(=O)Nc2sccc2C(N)=O)c1C,-5,44*,415,4,1,-1,41*
SMILES,MIN6 prolif,NTR1 ag,T cell modulator,V-ATPase pH,Xi reactivation,Arr AP2 block,NTR1 ag conf
COc1ccc([C@@H]2C/C=C\C[C@H](c3ccc4c(c3)OCO4)NC(=O)CCC(=O)N2)c(OC)c1,.,.,.,.,0,.,.
C[C@H]1CCCCO[C@@H](CN(C)C(=O)c2ccccc2)[C@@H](C)CN([C@@H](C)CO)C(=O)c2cc(NC(=O)c3ccncc3)ccc2O1,.,.,.,.,0,.,.
O=C(O)c1cnn2c(-c3ccccc3)ccnc12,-2,1,195,-1,0,-14,.
Cc1cccc(-c2nc(Nc3cccc(O)c3)c3ccccc3n2)c1,-7,53*,134,2,0,8,27
COc1ccc(/C=C\C(=O)NCC(=O)N/N=C/c2ccc(O)cc2O)cc1,-3,37,238,1,0,8,.
CNC(=O)c1cc(Oc2ccc(NC(=O)Nc3ccc(Cl)c(C(F)(F)F)c3)cc2)ccn1,-7,43*,832,-1,0,-12,48*
C/C=C/c1cnc2c(c1)C(=O)N([C@@H](C)CO)C[C@@H](C)[C@@H](CN(C)C(=O)C1CCCCC1)O2,.,.,.,.,-1,.,.
C[C@H]1CCCCO[C@@H](CN(C)C(=O)c2ccncc2)[C@@H](C)CN([C@@H](C)CO)C(=O)c2cc(NC(=O)NC3CCCCC3)ccc2O1,.,.,.,.,0,.,.
O=C(COc1ccccc1[N+](=O)[O-])Nc1ccc(NC(=O)c2cc3ccccc3o2)cc1,-6,40*,297,-1,0,-7,36
CCCCCCCCCCOC(=O)Cn1c(COc2ccc(OC)cc2)[n+](C)c2ccccc21,-6,50*,121,3,.,4,65*
CCC(COC)Oc1cc(NCc2ccccc2)c2ncn(C(C)C)c2c1 (centres undefined),-4,44*,563,-4,0,5,9
CC(=O)Nc1ccc(Nc2nc(C)c([N+](=O)[O-])c(Nc3ccccc3)n2)cc1,0,46*,215,-1,0,10,28
O=C(CSc1n[nH]c(=O)n1Cc1ccccc1)Nc1ccc(N2CCOCC2)cc1,-3,1,.,1,0,0,.
CC(C)C#Cc1ccc2c(c1)O[C@@H](CN(C)C(=O)c1cccc(F)c1)[C@@H](C)CN([C@H](C)CO)S2(=O)=O,.,.,.,.,-1,.,.
O=C(Nc1nc(-c2nc3ccccc3s2)cs1)C1COc2ccccc2O1 (centres undefined),-5,41*,504,8,0,13,-3
COc1cc(OC)c2cc(C(=O)N/N=C/c3cccc(OC)c3O)[nH]c2c1,-6,60*,135,-4,0,-6,73*
COc1cccc(OC)c1C(=O)Oc1ccc2c(c1)O/C(=C\c1ccncc1)C2=O,0,52*,236,6,0,4,56*
